# Laboratory results published in ChEMBL document CHEMBL1687778, “Genetic determinants involved in the susceptibility of Pseudomonas aeruginosa to beta-lactam antibiotics” (2010).
# Legend:
# [1] = tested on: Pseudomonas aeruginosa PA14; assay: Activity of wild type Pseudomonas aeruginosa PA14 Beta-lactamase assessed as nitrocefin hydrolysis per mg of protein by spectrophotometry
# Method in brief: (§1)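 Cells grown to OD600 1.0, pelleted and resuspended in 0.1 M KH2PO4-Na2HPO4 pH 7.0. Crude extract made by two freeze-thaw cycles plus sonication on ice. β-Lactamase read as absorbance change at 485 nm with 50 µM nitrocefin in the same pH 7.0 phosphate buffer. Extract protein measured by BCA against a bovine serum albumin standard.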
# [2] = tested on: Pseudomonas aeruginosa PA14; assay: Activity of Beta-lactamase in Pseudomonas aeruginosa PA14 PA3047 harboring dacB mutant gene assessed as nitrocefin hydrolysis per mg of protein by spectrophotometry; method in brief: as §1
# [3] = tested on: Pseudomonas aeruginosa PA14; assay: Activity of Beta-lactamase in Pseudomonas aeruginosa PA14 PA3047 harboring complemented dacB mutant gene assessed as nitrocefin hydrolysis per mg of protein by spectrophotometry; method in brief: as §1
# [4] = tested on: Pseudomonas aeruginosa PAO1; assay: Activity of Beta-lactamase in Pseudomonas aeruginosa PAO1 PA4109 harboring ampR mutant gene assessed as nitrocefin hydrolysis per mg of protein by spectrophotometry; method in brief: as §1
# [5] = tested on: Pseudomonas aeruginosa PA14; assay: Activity of Beta-lactamase in Pseudomonas aeruginosa PA14 PA4522 harboring ampD mutant gene assessed as nitrocefin hydrolysis per mg of protein by spectrophotometry; method in brief: as §1
# [6] = tested on: Pseudomonas aeruginosa PAO1; assay: Activity of Beta-lactamase in Pseudomonas aeruginosa PAO1 PA4522 harboring ampD mutant gene assessed as nitrocefin hydrolysis per mg of protein by spectrophotometry; method in brief: as §1
# Pseudomonas aeruginosa [7] = assay: Antimicrobial activity against wild type Pseudomonas aeruginosa by Etest method
# Pseudomonas aeruginosa [8] = assay: Antimicrobial activity against wild type Pseudomonas aeruginosa harboring pBBR1MCS-3 by Etest method
# Pseudomonas aeruginosa [9] = assay: Antimicrobial activity against Pseudomonas aeruginosa harboring pBBR-algU complemented gene by Etest method
# Pseudomonas aeruginosa [10] = assay: Antimicrobial activity against Pseudomonas aeruginosa harboring mucD mutant gene by Etest method
# Pseudomonas aeruginosa [11] = assay: Antimicrobial activity against Pseudomonas aeruginosa harboring pBBR1MCS-3 expressing mucD mutant gene by Etest method
# Pseudomonas aeruginosa [12] = assay: Antimicrobial activity against Pseudomonas aeruginosa harboring pBBR-mucD complemented gene by Etest method
SMILES,Activity [1] [nmol/min],Activity [2] [nmol/min],Activity [3] [nmol/min],Activity [4] [nmol/min],Activity [5] [nmol/min],Activity [6] [nmol/min],MIC (Pseudomonas aeruginosa [7]) [µg/mL],MIC (Pseudomonas aeruginosa [8]) [µg/mL],MIC (Pseudomonas aeruginosa [9]) [µg/mL],MIC (Pseudomonas aeruginosa [10]) [µg/mL],MIC (Pseudomonas aeruginosa [11]) [µg/mL],MIC (Pseudomonas aeruginosa [12]) [µg/mL]
CC(C)(O/N=C(\C(=O)N[C@@H]1C(=O)N2C(C(=O)[O-])=C(C[n+]3ccccc3)CS[C@H]12)c1csc(N)n1)C(=O)O [CEFTAZIDIME],4.9,110,3.8,111,31,74,,,,,,
C[C@@H](O)[C@H]1C(=O)N2C(C(=O)O)=C(SCCNC=N)C[C@H]12 [IMIPENEM ANHYDROUS],,,,,,,0.5,0.5,0.5,0.25,0.25,0.5
